Columns and labels:
[1] = assay type: in vivo, Wistar rat
[2] = tested on: hyperlipidemic Wistar rats; assay: Plasma lipid levels; assay type: in vivo, Wistar rat; settings: 4 weeks treatment; for reduction in total cholesterol level: plasma, in comparison to lipid control
Wistar rat brain = assay: Brain neurotransmitter levels; assay type: in vivo; settings: 4 weeks treatment
How it was run: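 Wistar rats on high-fat diet for up to 4 weeks, caged ≤6 per cage at 25°C±2°C. Groups: control, oral SSRI test compound 20 mg/kg b.w., statin test compound 40 mg/kg b.w., or both, for 4 weeks. Brain (100 mg) homogenized in 1 mL 0.1 M perchloric acid with 0.05% EDTA, centrifuged 18,000 rpm, 10 min, 4°C. Mean±SD, n=6; p<0.05 versus lipid control.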

[3] = assay type: in vivo, Wistar rat; remark: listed apart in the source
[4] = after 2-week dosing of FLX; cited from earlier work
[5] = STT+FLX compared to STT monotherapy
[6] = STT+FLX for 4 weeks compared to STT-alone treatment

With `CNCCC(Oc1ccc(C(F)(F)F)cc1)c1ccccc1` (stereo not drawn) [FLX, fluoxetine] the “accumulation in the brain relative to plasma” value ([1]; after multiple-dose administration) was “multifold higher”, the “effect on plasma triglyceride level” value ([2]; versus lipid control) was “failed to produce any significant effect” and the “reduction in total cholesterol level” value [2] was 16.3%. The “brain concentration of 5-hydroxytryptamine (5HT)” value (Wistar rat brain; mean±SD, n=6) was 0.62 ± 0.15 µg/g, the “brain concentration of dopamine” value (Wistar rat brain; mean±SD, n=6) was 1.48 ± 0.14 µg/g and the “effect on brain level of HIAA” value (Wistar rat brain; versus control) was “failed to alter”.

In the case of `CCC(C)(C)C(=O)O[C@H]1C[C@@H](C)C=C2C=C[C@H](C)[C@H](CC[C@@H](O)C[C@@H](O)CC(=O)O)[C@H]21` [STA, simvastatin acid], the “reduction in bioavailability (AUC0−∞) in plasma” value [3, 5] is reported as 36%.

In the case of `COc1ccc2c(c1)[C@]13CCCC[C@@H]1[C@H](C2)N(C)CC3` [dextromethorphan], the increase in bioavailability [4] is listed as 27 fold.

For `CCC(C)(C)C(=O)O[C@H]1C[C@@H](C)C=C2C=C[C@H](C)[C@H](CC[C@@H]3C[C@@H](O)CC(=O)O3)[C@H]21` [STT, simvastatin], the “increase in AUC in plasma” value [3, 6] was 41.6%, the “increase in Cmax in plasma” value [3, 6] was 57.9% and the “percentage increase in AUC0−t in brain” value [1, 5] was 79%. The “effect on plasma HDL level” value ([2]; versus lipid control) was “increase in plasma HDL level”, the “effect on plasma triglyceride level” value ([2]; versus lipid control) was “significant reduction” and the “reduction in total cholesterol level” value [2] was 41.6%. The “brain concentration of 5-hydroxytryptamine (5HT)” value (Wistar rat brain; mean±SD, n=6) was 0.45 ± 0.14 µg/g, the “effect on brain level of HIAA” value (Wistar rat brain; versus control) was “unaffected” and the “effect on brain level of dopamine” value (Wistar rat brain; versus control) was “unaffected”.

For `COc1ccc2[nH]c([S+]([O-])Cc3ncc(C)c(OC)c3C)nc2c1` (stereo not drawn) [omeprazole], the increase in bioavailability [4] is given as 7.1 fold.

Source: paper PMC5395284 (Journal of Experimental Pharmacology, 2017)
